# Measurements as given in article PMC4272346 (Biochemistry, 2013).
# Experiments:
# full-length NS3 = full-length NS3 (Hepatitis C virus genotype 1b, UniProt Q9WMX2); assay: Studies repeated with full-length NS3 with and without NS4A; conditions: presence and absence of NS4A
# NS3h R467E = assay: FP-based DNA binding assay, displacement from mutant; parameters: species or system hepatitis C virus; conditions: Cy5-dT15 displacement at EC85 of protein
# Summary of the method: (§1)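 Fluorescence polarization displacement using C-terminally His-tagged NS3h helicase domain mutants and wildtype. Each protein was at its EC85 from titration, with the test compound added in DMSO. Excitation 635 nm, emission 667 nm. IC50 came from dose-response fits, and Ki from Cheng-Prusoff using protein EC50 and concentration, assuming competition with DNA.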
# NS3h_E291Q = assay: as above; parameters: species or system hepatitis C virus; conditions: Cy5-dT15 displacement at EC85 of protein
# Summary of the method: as §1
# NS3h [1] = target: T1, NS3h (Hepatitis C virus genotype 1b, UniProt Q9WMX2); assay: ATPase assay 1: DNA; type: biochemical
# NS3h [2] = target: T1, NS3h; assay: ATPase assay 2: NS3h-catalyzed ATP hydrolysis in the absence of nucleic acids; type: biochemical
# NS3h (wildtype) [3] = conditions: read-out: IC50, polarization shift of a Cy5 labeled oligonucleotide; NS3h bound to Cy5-labeled DNA oligonucleotide; ref 11 (Mukherjee et al.); cited from earlier work
# NS3h [4] = target: T1, NS3h; assay: Differential scanning calorimetry; type: binding; conditions: 10 μM NS3h, 300 μM ATA
# Summary of the method: (§2)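 Where present, dT20 was at 10 μM, and the test compound was at 10 μM–5 mM. Samples were heated 20–100 °C at 1 °C/min, with a repeat scan of the same sample as baseline. Fitting used a scaled two-state model. For the NS3h-dT20 samples, Tm versus compound concentration was fitted to a dose-response equation.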
# NS3h-dT20 complex = NS3h-dT20 complex (Hepatitis C virus genotype 1b, UniProt Q9WMX2); assay: DSC of pre-assembled NS3h-dT20 complex; type: binding
# Summary of the method: as §2
# NS3h [5] = target: T1, NS3h; assay: Electrophoretic mobility shift assay of NS3h-Cy5-dT15 complex; type: binding
# NS3h_D290N = assay: FP-based DNA binding assay, displacement from mutant; parameters: species or system hepatitis C virus; conditions: Cy5-dT15 displacement at EC85 of protein
# Summary of the method: as §1
# NS3h_H369K = assay: as above; parameters: species or system hepatitis C virus; conditions: Cy5-dT15 displacement at EC85 of protein
# Summary of the method: as §1
# NS3h [6] = target: T1, NS3h; assay: Isothermal titration calorimetry; type: binding
# Summary of the method: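 NS3h was dialysed overnight into 25 mM MOPS pH 7.0, 1.25 mM MgCl2, 0.01% Tween 20, quantified by A280 (ε 52,360 M−1cm−1) and used at 20 μM. The test compound was 250 μM in dialysis buffer, given as 16 injections of 3 μl at 300 s intervals at 5 °C, with the first injection excluded. Baseline was zeroed on the mean of the last three injections, then fitted to an independent sites model. Three titrations were run.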
# NS3h_E493Q = assay: FP-based DNA binding assay, displacement from mutant; parameters: species or system hepatitis C virus; conditions: Cy5-dT15 displacement at EC85 of protein
# Summary of the method: as §1
# NS3h (wildtype) [7] = target: T2, NS3h (wildtype) (Hepatitis C virus (genotype 1b, con1; …, UniProt Q9WMX2 1192-1657); assay: ITC
# NS3h (wildtype) [8] = target: T2, NS3h (wildtype); assay: EMSA
molecule,measurement,setting,value
"O=C(O)C1=CC(=C(c2ccc(O)c(C(=O)O)c2)c2ccc(O)c(C(=O)O)c2)C=CC1=O [ATA, aurintricarboxylic acid]",Sensitivity of full-length NS3 compared with NS3h,full-length NS3,not noted any differences in the sensitivity
same,Relative Ki (Cheng-Prusoff) compared with wildtype NS3h,NS3h R467E,higher
same,Relative Ki (Cheng-Prusoff) compared with wildtype NS3h,NS3h_E291Q,notably lower
same,Ki,NS3h [1],1400 ± 200 nM
same,Ki,NS3h [2],450 ± 150 nM
same,IC50,NS3h (wildtype) [3],1400 nM
same,Change in enthalpy of unfolding (ΔΔH),NS3h [4],-52.1 kcal/mol
same,Increase of unfolding temperature of NS3h,NS3h [4],8 °C
same,EC50,NS3h-dT20 complex,~500000 nM
same,Maximum decrease of Tm of NS3h-dT20 complex,"NS3h-dT20 complex; NS3h and dT20 10 μM each, dose response fit",11 ± 3 °C
same,IC50,NS3h [5],4000 nM
same,Relative Ki (Cheng-Prusoff) compared with wildtype NS3h,NS3h_D290N,notably lower
same,Relative Ki (Cheng-Prusoff) compared with wildtype NS3h,NS3h_H369K,similar
same,Kd,NS3h [6],1300 ± 200 nM
same,ATA monomers binding per NS3h (stoichiometry),"NS3h [6]; 20 μM NS3h titrated with 250 μM ATA, 5 °C",1.5
same,ΔH of binding,"NS3h [6]; ITC, 5 °C",-3.2 ± 0.14 kcal/mol
same,ΔS of binding,NS3h [6]; at 5 °C,63 J/mol K
same,−TΔS of binding,NS3h [6]; at 5 °C,-4.18 kcal/mol
same,ΔG of binding,"NS3h [6]; at 5 °C, from Kd",-7.39 ± 0.072 kcal/mol
same,Relative Ki (Cheng-Prusoff) compared with wildtype NS3h,NS3h_E493Q,higher
TTTTTTTTTTTTTTTTTTTT (ssDNA) [dT20],binding result,NS3h (wildtype) [7],binds
TTTTTTTTTTTTTTT (ssDNA) [Cy5-dT15],binding result,NS3h (wildtype) [8],binds
